Assay outcomes deposited in PubChem by Sanford-Burnham Center for Chemical Genomics.
A selection follows.
Apaf1 activ – human Apaf-1 activation. activity change, negative = activation, % at 20 µM. actives 0.31% (n = 330,000). O14727. Apaf-1 apoptosome caspase-3 activation, DEVD-Rh110 fluorescence; active compounds read low;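 active = activity change at or below -40% at 20 µM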
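Assay system – biochemical Apaf-1 apoptosome reconstitution · Medium – 20 mM HEPES buffer, pH 7.5, containing CHAPS and BSA · Incubation – 30 min preincubation, 50 min reaction, room temperature · Measured by – Caspase-3-released Rh110 fluorescence, 540 nm emission, 480 nm excitation · Read-out – Caspase-3 cleavage activity downstream of Apaf-1 activation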
Rh110 act interf – counter-screen for Apaf-1 activators: fluorescence interference; shares compounds with Apaf1 activ; Rh110 fluorescence interference, quenched caspase reaction, Ex480/Em540; fluorescence interference (activity change), % at 20 µM, hits read low; 980 tested, under 10 active;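 active = mean activity change at or below -40% when tested at 20 µM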
Apaf-1 act conf – confirmation of human Apaf-1 activators. shares compounds with Apaf1 activ. reconstituted apoptosome caspase-3 activity, DEVD-Rh110 fluorescence; active compounds read low. activity change, negative = activation, % at 20 µM. actives 5% (n = 980). AID 504617;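 active = mean activity change at or below -40%, meaning activation of 40% or more, at 20 µM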
* hit, by the source's call.

SMILES	Apaf1 activ	others
CNc1ccc2nc3ccccc3[n+](C)c2c1	89
CNCCc1nc(N)n[nH]1	-74*	Rh110 act interf=4;Apaf-1 act conf=12
CCCNC1=C(C)C(=O)C2=C(C1=O)C(COC(N)=O)[C@]1(OC)C3NC3CN21 (stereo partly drawn)	57
CC[C@@H]1C(=O)OC[C@@H]1Cc1cncn1C	0
Nc1cncc(C(=O)O)c1	41
C=CCn1c(O)c(C(C)=Nc2ccc(C(=O)O)cc2)c(=O)[nH]c1=O	-77*	Rh110 act interf=-2;Apaf-1 act conf=12
c1ccc(-c2[nH]c[n+](CC3CO3)c2-c2ccccc2)cc1 (stereo not drawn)	51
Nc1c(C(=O)NC2CCCC2)c2nc3ccccc3nc2n1CC1CCCO1 (stereo not drawn)	94
CCOc1ccc(Cl)cc1CNCCc1ccc(F)cc1	-44*	Rh110 act interf=-1;Apaf-1 act conf=11
CCCOC(=O)c1ccc(-[n+]2c(-c3ccccc3)cc(-c3ccccc3)cc2-c2ccccc2)cc1	47
C[N+]1(C)[C@@H]2CC[C@H]1CC(OC(=O)[C@@H](CO)c1ccccc1)C2 (stereo partly drawn)	70
CCN(CCO)c1ccc(N=Cc2c(O)n(C)c(=S)[nH]c2=O)cc1	51
CCOC(=O)C(O)(c1ccc(N(C)C(=O)c2ccc(Cl)c(Cl)c2)cc1)C(F)(F)F (stereo not drawn)	-190*	Rh110 act interf=-2;Apaf-1 act conf=23
Cc1ccc(C[n+]2c(-c3ccc(C)cc3)cc(-c3ccc(C)cc3)cc2-c2ccc(C)cc2)cc1	79
NC(N)=N/N=C/c1ccc(N(c2ccccc2)c2ccccc2)cc1	61
CCOC(=O)c1c(NS(=O)(=O)c2ccccc2)n(CCCOC)c2nc3ccccc3nc12	96
Clc1ccc(C(c2ccc(Cl)cc2)n2cc[n+](CC(OCc3ccc(Cl)cc3Cl)c3ccc(Cl)cc3Cl)c2)cc1 (stereo not drawn)	89
CCCCCCCSc1cc(OC)c(CCN(C)C)cc1OC	56
O=c1[nH]c2ccccc2n1C1CCN(CCCC(c2ccc(F)cc2)c2ccc(F)cc2)CC1	56
COc1cc2c(cc1OC)-c1c(OC)c(OC)cc3c1[C@H](C2)N(C)CC3	95
O=c1cc(C2CCNCC2)[nH][nH]1	58
CCCCCn1c(NC(=O)c2ccco2)c(C(=O)OCC)c2nc3ccccc3nc21	92
c1cncc(C2Nc3cccc4cccc(c34)N2)c1	42
CCN(CC)c1ccc(N=Cc2c(O)n(-c3cc(OC)ccc3OC)c(=O)[nH]c2=O)cc1	48
Cc1c(C(=O)Nc2ccccc2)cc(-c2ccccc2)n1CCCN1CCOCC1	-201*	Rh110 act interf=-2;Apaf-1 act conf=10
